From PubChem BioAssay
DTT redox prof = compounds producing H2O2 with reducing agent – biochemical, NIH compound library profiling, artefact control for MLSCN library redox annotation, primary screen; DTT-dependent redox cycling H2O2, phenol red/HRP absorbance; 100% = 100 µM peroxide control, 0% = buffer; activation, % at 10 µM; 200,000 tested, 0.03% active; AID 878;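 active = activation of at least 50% relative to the plate's high and low controls in the primary single-dose screen; inactive = activation below 50%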;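 also: compound incubated with DTT at 0.8 mM final as the reducing agent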
Diaphorase inh = inhibits diaphorase or chemically oxidizes, flagging diaphorase assay artifacts; inhibition, % at 20 µM; 190,000 tested, 0.69% active; diaphorase resazurin-to-resorufin fluorescence, NADH, 16 min; bacterial (C. kluyveri) enzyme, not human;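 active = primary screen inhibition at 20 µM above a set limit, cut at about 50% in these data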;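 also: plate controls were DMSO with full reaction for no effect and wells lacking NADH for full effect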
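Test system: Clostridium kluyveri diaphorase enzyme / Quantity: diaphorase at 0.14 U/mL in enzyme working solution / Incubation: 16-min room-temperature incubation before reading / Benchmarks: NADH-free wells as positive control, DMSO-only neutral wells / Signal: resorufin fluorescence 544/590 nm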
Diaph act CS = activates diaphorase or chemically reduces, flagging diaphorase assay artifacts; 190,000 tested, 0.005% active; AID 1229; activation factor at 20 µM; Diaphorase/resazurin coupled assay, resorufin fluorescence, 16 min; hits give high values; 1 = vehicle wells, 0 = NADH-free wells;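 active = diaphorase activity raised at least twofold by the compound at 20 µM; inactive = activation factor below 2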
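System – purified diaphorase enzyme from Clostridium kluyveri · Input – enzyme 0.07 U/mL final · Also added – final NADH 0.114 mM, resazurin 0.1 mM · Measured by – fluorescence of resorufin, 544 nm excitation, 590 nm emission · Timing – 16 min enzyme reaction, ambient temperature · Measure – resorufin increase flagging diaphorase activators or reducers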
Lmaj promast = reduces viability of Leishmania major promastigotes; resazurin fluorescence viability; inhibition, % at 10 µM; 200,000 tested, 9% active; AID 1063;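 also: promastigotes grown with compound for 44 hours at 28 °C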
G6PDH counter = counter-screen for G6PDH assay hits: L. mesenteroides G6PDH inhibition; Purified L. mesenteroides G6PDH, diaphorase/resazurin coupled fluorescence, 45 min; inhibition, % at 5 µM; 200,000 tested, 0.12% active
PfG6PD inh = PfG6PD (Plasmodium falciparum) enzyme inhibition; PfGluPho enzyme, NADPH resazurin-diaphorase fluorescence; inhibition, % at 20 µM; 350,000 tested, 0.78% active;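 active = inhibition reaching at least a set limit at 20 µM in the primary screen, cut at about 59% in these data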;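 also: 0% = DMSO wells with substrate and 100% = DMSO wells lacking glucose-6-phosphate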
* marks the source's active call; other numbers are inactive results. Shown is part of a subset that was picked to be rich in hits. Rule as the data show it, unless noted: active = inhibition above about 50%; inactive = the rest.

For O=C(Nc1cccc(Oc2ccc3c(c2)C(=O)NC3=O)c1)c1cccs1 the results were DTT redox prof 0.2, Diaphorase inh 18.9, Diaph act CS 0.8, Lmaj promast -3.1, G6PDH counter -9.0 and PfG6PD inh 7.0.
Screening N#Cc1nc(-c2cccc(Cl)c2)oc1NCc1cccnc1 returned DTT redox prof 0.0, Diaphorase inh 11.1, Diaph act CS 0.9, Lmaj promast 99.7*, G6PDH counter 6.3 and PfG6PD inh -2.8.
COc1cccc2c1C(=O)c1c(O)c3c(c(O)c1C2=O)C[C@@](O)(C(=O)CO)C[C@@H]3OC1CC(N)C(O)C(C)O1 (stereo partly drawn) was read as PfG6PD inh 49.3.
For Cc1cccc(OCCn2ccnc2)c1 the results were PfG6PD inh 2.7.
`c1ccc2c(c1)nc(N1CCCCCC1)c1ccccc12` gave PfG6PD inh -6.2.
O=C(CCN1C(=O)C2C3C=CC(C4CC34)C2C1=O)Oc1cccc2cccnc12 (stereo not drawn) was read as DTT redox prof -3.8, Diaphorase inh 24.1, Diaph act CS 0.8, Lmaj promast -3.8, G6PDH counter 52.8* and PfG6PD inh -12.9.
Screening CS(=O)(=O)c1ccc2nc(NC(=O)c3ccc(NS(=O)(=O)c4ccc(F)c(F)c4)cc3)sc2c1 returned PfG6PD inh -17.3.
Screening CC(OC(=O)c1snc(C(=O)NC2CCCCC2)c1N)C(=O)NC1CCCCC1 (stereo not drawn) returned DTT redox prof 0.2, Diaphorase inh -12.5, Diaph act CS 1.1, Lmaj promast -3.8, G6PDH counter 1.8 and PfG6PD inh -5.9.
`O=C(Cn1cnc([N+](=O)[O-])c1)NC1CCCC1` gave DTT redox prof 0.1, Diaphorase inh 10.8, Diaph act CS 0.9, Lmaj promast -7.1, G6PDH counter 3.8 and PfG6PD inh 5.9.
For Cn1c(CNc2ccccc2O)nc2ccccc21 the results were DTT redox prof -1.5, Diaphorase inh 39.7, Diaph act CS 0.6, Lmaj promast 88.6*, G6PDH counter 60.7* and PfG6PD inh 20.9.
For CCCCNC(=O)/C(C#N)=C/c1cccnc1 the results were DTT redox prof -0.8, Diaphorase inh 2.2, Diaph act CS 1, Lmaj promast 93.3*, G6PDH counter 5.3 and PfG6PD inh 27.0.
CC(=O)Nc1cccc2ccc(O)cc12 was read as PfG6PD inh 9.2.
Screening O=[N+]([O-])c1cc2c(cc1Br)CCN2 returned DTT redox prof -1.1, Diaphorase inh -2.9, Diaph act CS 1, Lmaj promast -1.4, G6PDH counter -0.3 and PfG6PD inh 14.6.
For O=C(/C=C/c1ccc(Cl)cc1)c1cccnc1 the results were DTT redox prof 0.3, Diaphorase inh 12.1, Diaph act CS 0.9, Lmaj promast 100.3*, G6PDH counter 1.7 and PfG6PD inh 5.3.
Screening N#CC1=C(N)Oc2c(ccc3cccnc23)C1c1cccnc1 (stereo not drawn) returned DTT redox prof -0.4, Diaphorase inh 21.1, Diaph act CS 0.8, Lmaj promast -11.6, G6PDH counter 12.4 and PfG6PD inh -4.9.
Screening CC(CCc1ccccc1)NC(=O)CNC(=S)N(Cc1cccs1)C1CCCC1 (stereo not drawn) returned DTT redox prof -0.2, Diaphorase inh 24.7, Diaph act CS 0.8, Lmaj promast 50.8*, G6PDH counter 6.2 and PfG6PD inh 0.0.
`O=C(c1ccc(-c2ccc([N+](=O)[O-])cc2)o1)N1CCCCC1` gave DTT redox prof -0.5, Diaphorase inh 22.9, Diaph act CS 0.8, Lmaj promast 99.6*, G6PDH counter 12.5 and PfG6PD inh 27.3.
Screening COc1ccc(N/N=C(/N=Nc2nc(C)cc(=O)[nH]2)c2ccccc2)cc1 returned DTT redox prof 0.2, Diaphorase inh -12.2, Diaph act CS 1.1, Lmaj promast 99.9*, G6PDH counter -3.5 and PfG6PD inh -23.4.
For COc1ccc(S(=O)(=O)N2CCCN(CCC(=O)Nc3cccc(C(F)(F)F)c3)CC2)cc1 the results were DTT redox prof 1.9, Diaphorase inh 11.6, Diaph act CS 0.9, Lmaj promast 99.7*, G6PDH counter 15.5 and PfG6PD inh 1.9.
